Measured values taken from ChEMBL document CHEMBL1136393, “4-(3,4-dihydro-1H-isoquinolin-2yl)-pyridines and 4-(3,4-dihydro-1H-isoquinolin-2-yl)-quinolines as potent NR1/2B subtype selective NMDA receptor antagonists” (Bioorg Med Chem Lett, 2003).

How the values were obtained:
[1] = Inhibition of [3H]25-6981 binding to N-methyl-D-aspartate glutamate receptor 2B of rat brain
[2] = target: T1, Adrenergic receptor alpha-1 (Rattus norvegicus, UniProt P15823+P23944+P43140); assay: Binding affinity towards alpha receptor in rat brain using [3H]prazosin as radioligand; assay type: tissue-based
T1 sequence (P15823 whole entry): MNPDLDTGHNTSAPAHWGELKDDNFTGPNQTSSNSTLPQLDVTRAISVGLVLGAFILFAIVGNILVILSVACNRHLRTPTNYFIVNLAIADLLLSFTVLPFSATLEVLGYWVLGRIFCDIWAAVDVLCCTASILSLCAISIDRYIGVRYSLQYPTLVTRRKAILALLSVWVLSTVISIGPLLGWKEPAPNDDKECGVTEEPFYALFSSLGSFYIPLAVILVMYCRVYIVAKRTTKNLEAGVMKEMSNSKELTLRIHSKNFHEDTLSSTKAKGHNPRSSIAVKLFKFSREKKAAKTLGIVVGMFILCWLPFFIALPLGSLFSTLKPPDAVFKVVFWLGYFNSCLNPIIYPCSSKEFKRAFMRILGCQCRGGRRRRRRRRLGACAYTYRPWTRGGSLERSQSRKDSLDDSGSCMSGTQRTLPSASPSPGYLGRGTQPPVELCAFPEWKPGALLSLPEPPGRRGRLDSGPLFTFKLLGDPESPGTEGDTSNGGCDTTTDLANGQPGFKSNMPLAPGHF
T1 sequence (P23944 whole entry): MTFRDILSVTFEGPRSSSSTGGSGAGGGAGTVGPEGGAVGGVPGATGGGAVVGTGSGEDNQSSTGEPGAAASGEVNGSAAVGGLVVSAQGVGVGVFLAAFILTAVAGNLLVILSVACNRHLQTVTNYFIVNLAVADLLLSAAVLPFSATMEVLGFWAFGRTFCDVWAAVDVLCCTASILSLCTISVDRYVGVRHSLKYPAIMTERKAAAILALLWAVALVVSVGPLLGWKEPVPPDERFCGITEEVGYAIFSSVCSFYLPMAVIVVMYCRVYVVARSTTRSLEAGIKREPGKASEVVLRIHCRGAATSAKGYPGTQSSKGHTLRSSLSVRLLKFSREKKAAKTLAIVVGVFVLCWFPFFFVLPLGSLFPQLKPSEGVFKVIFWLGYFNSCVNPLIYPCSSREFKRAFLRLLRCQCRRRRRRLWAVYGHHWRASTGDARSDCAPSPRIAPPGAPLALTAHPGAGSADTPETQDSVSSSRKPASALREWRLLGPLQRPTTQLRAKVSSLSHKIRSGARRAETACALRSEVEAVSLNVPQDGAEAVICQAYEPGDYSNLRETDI
T1 sequence (P43140 whole entry): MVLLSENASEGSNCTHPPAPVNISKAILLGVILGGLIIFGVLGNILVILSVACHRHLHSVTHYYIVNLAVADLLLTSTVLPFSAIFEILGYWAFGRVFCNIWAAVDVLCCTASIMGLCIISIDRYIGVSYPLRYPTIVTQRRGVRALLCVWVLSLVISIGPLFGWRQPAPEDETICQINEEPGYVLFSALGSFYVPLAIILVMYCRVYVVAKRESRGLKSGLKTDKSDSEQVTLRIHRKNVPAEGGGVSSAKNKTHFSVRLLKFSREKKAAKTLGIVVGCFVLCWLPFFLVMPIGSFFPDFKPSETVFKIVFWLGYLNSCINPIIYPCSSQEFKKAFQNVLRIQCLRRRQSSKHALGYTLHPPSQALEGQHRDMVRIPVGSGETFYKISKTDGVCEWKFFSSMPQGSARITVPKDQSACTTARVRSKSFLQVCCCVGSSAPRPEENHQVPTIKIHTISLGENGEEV

[3] = Binding affinity towards N-methyl-D-aspartate (NMDA) receptor in rat brain using [3H]-25-6981 as radioligand; assay type: tissue-based
[4] = target: T2, Muscarinic acetylcholine receptor M1 (Rattus norvegicus, UniProt P08482); assay: Binding affinity towards Muscarinic acetylcholine receptor M1 in […] using [3H]pirenzepine as radioligand
T2 sequence (P08482 whole entry): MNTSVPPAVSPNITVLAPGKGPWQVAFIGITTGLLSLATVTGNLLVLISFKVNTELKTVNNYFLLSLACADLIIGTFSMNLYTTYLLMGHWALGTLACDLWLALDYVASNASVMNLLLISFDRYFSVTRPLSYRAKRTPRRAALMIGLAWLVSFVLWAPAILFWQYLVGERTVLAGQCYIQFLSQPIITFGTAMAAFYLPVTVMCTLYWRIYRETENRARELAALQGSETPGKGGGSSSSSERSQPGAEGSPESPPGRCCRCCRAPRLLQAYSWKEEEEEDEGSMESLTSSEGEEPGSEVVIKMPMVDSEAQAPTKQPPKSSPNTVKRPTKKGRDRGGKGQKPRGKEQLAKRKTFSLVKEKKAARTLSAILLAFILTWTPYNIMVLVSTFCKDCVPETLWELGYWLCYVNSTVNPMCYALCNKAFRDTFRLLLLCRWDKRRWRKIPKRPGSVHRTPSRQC

[5] = target: T1, Adrenergic receptor alpha-1; assay: Binding affinity towards Alpha-1 adrenergic receptor in rat brain using [3H]prazosin; assay type: tissue-based
Mus musculus = assay: In vivo effective dose in mice after intraperitoneal administration using standard sound induced seizures assay; assay type: functional; conditions: ip
Method in brief: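 DBA/2 mice; compound given intraperitoneally 30 min before sound-induced seizure testing; ED50 in mg/kg.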

[6] = target: T2, Muscarinic acetylcholine receptor M1; assay: Binding affinity towards muscarinic acetylcholine receptor M1 in […] using [3H]pirenzepine as radioligand

| Ki [1] | Ki [2] | Ki [3] | Ki [4] | Ki [5] | Ki [6] | Structure (SMILES) | ED50 (Mus musculus) |
| --- | --- | --- | --- | --- | --- | --- | --- |
| 75 nM |  |  |  |  |  | Cc1cc(N2CCc3ccccc3C2)c2ccccc2n1 |  |
|  | 20000 nM | 15 nM | 60000 nM |  |  | Cc1cc(N2CCc3ccccc3C2)cc(NC(=O)CO)n1 |  |
| 2 nM |  |  |  | 2300 nM |  | OCCNc1ccnc(N2CCc3ccccc3C2)c1 | 13 mg/kg |
|  | 2100 nM | 2 nM | 400 nM |  |  | Nc1cc(N2CCc3ccccc3C2)ccn1 |  |
|  | 120 nM | 19 nM |  |  |  | Nc1cc(N2CCc3ccccc3C2)c2ccccc2n1 |  |
|  | 3500 nM | 2 nM | 6800 nM |  |  | Cc1cc(N2CCc3ccccc3C2)cc(NCCO)n1 | 18 mg/kg |
| 230 nM |  |  |  |  |  | Clc1ccc2c(c1)CCN(c1ccncc1)C2 |  |
|  | 12000 nM | 8 nM | 11000 nM |  |  | CCOC(=O)C(=O)Nc1cc(N2CCc3ccccc3C2)cc(C)n1 |  |
| 25 nM |  |  |  | 2200 nM | 900 nM | CC1CN(c2ccncc2)Cc2ccccc21 (stereo not given) |  |
| 28000 nM |  |  |  |  |  | COc1cc2c(cc1OC)CN(c1ccncc1)CC2 |  |
| 26 nM |  |  |  | 3800 nM | 650 nM | Clc1cccc2c1CN(c1ccncc1)CC2 |  |
| 37 nM |  |  |  | 1300 nM | 1000 nM | Clc1ccc2c(c1)CN(c1ccncc1)CC2 |  |
|  | 1500 nM | 4 nM | 2600 nM |  |  | Cc1cc(N2CCc3ccccc3C2)cc(N)n1 |  |
| 8 nM |  |  |  | 1500 nM | 660 nM | Clc1cccc2c1CCN(c1ccncc1)C2 | 2 mg/kg |
|  | 5700 nM | 8 nM |  |  |  | Cc1cc(N2CCc3ccccc3C2)ccn1 |  |
|  | 1700 nM | 22 nM | 6700 nM |  |  | OCCNc1cc(N2CCc3ccccc3C2)c2ccccc2n1 |  |
| 29 nM |  |  |  | 3200 nM | 2600 nM | c1ccc2c(c1)CCN(c1ccnc3ccccc13)C2 | 25 mg/kg |
| 3.5 nM |  |  |  | 430 nM |  | OCCNc1cc(N2CCc3ccccc3C2)nc2ccccc12 | < 12 mg/kg |
| 8 nM |  |  |  | 5800 nM | 720 nM | c1ccc2c(c1)CCN(c1ccncc1)C2 | 3 mg/kg |
|  |  |  |  | 12 nM |  | C[C@@H]([C@H](O)c1ccc(O)cc1)N1CCC(Cc2ccccc2)CC1 [(R,S)-IFENPRODIL] | 16 mg/kg |
